Test results reported in article PMC8202272 (Pulmonary Circulation, 2021).

Columns and labels:
Male SD rats = assay: Drug plus three weeks hypoxia; type: in vivo, rat; settings: for Right ventricular systolic pressure (RVSP): 17.8 µg/h Alzet osmotic pump for 14 of 21 days of hypoxia; for RVH compared to the normal control group: 28 days post-hypoxia; for Induction of severe PAH: drug plus hypoxia, rats
In short: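 Male SD rats got test compound 20 mg/kg SC once or 17.8 μg/h by osmotic minipump, then 3 weeks at FiO2 10% and 14 or 28 days normoxia; untreated normoxic rats as controls. Under isoflurane, RV pressure by sternotomy catheter; RV free wall, IVS, LV weighed. Lungs perfused with 10% formalin, H&E 8 μm sections, lumen/media area ratio, ≥20 arterioles/section. RV Picro-Sirius red staining.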

[1] = tested on: human umbilical vein endothelial cell (HUVEC); assay: HUVEC proliferation assay; type: cell-based; settings: read-out: IC50 HUVECs proliferation
VEGFR2 kinase = settings: read-out: IC50 VEGFR2 kinase (reported); cited from earlier work
MRC5 = MRC5 proliferation assay; type: cell-based; settings: Homo sapiens, MRC5, read-out: IC50 MRC5 proliferation
[2] = Pharmacokinetic studies in Sprague Dawley rats; type: in vivo; settings: rat, plasma
[3] = molecular target: T1, bone morphogenic protein receptor type 2 (BMPR2) (Homo sapiens, UniProt Q13873); assay: KdELECT assay, inhibitor binding constant for BMPR2
T1 sequence (Q13873 27-1038): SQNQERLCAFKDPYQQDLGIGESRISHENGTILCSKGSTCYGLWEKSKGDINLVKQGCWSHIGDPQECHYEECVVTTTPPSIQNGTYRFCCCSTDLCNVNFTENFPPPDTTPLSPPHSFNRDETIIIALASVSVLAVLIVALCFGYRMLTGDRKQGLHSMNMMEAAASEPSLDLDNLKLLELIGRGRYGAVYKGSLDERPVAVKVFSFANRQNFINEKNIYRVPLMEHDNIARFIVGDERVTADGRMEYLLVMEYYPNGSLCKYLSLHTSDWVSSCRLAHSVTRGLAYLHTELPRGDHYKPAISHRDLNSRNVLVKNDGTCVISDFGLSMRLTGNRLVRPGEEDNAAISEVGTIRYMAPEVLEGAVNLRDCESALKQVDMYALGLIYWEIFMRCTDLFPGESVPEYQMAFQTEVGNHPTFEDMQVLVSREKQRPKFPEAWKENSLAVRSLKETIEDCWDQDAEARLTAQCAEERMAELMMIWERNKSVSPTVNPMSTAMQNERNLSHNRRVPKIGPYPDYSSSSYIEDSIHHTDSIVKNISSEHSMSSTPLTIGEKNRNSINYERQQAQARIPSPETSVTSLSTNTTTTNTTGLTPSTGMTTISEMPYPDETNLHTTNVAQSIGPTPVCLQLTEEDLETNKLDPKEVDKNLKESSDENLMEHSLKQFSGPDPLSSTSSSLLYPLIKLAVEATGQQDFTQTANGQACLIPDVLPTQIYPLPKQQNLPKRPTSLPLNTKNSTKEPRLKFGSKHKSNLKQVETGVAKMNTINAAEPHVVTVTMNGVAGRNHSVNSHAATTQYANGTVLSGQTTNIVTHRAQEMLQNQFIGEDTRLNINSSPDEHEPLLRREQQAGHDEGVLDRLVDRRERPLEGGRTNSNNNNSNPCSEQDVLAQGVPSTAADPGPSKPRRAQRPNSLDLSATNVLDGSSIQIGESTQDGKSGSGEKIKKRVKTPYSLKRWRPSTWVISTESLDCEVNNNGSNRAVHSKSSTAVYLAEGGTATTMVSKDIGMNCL

VEGFR2 = VEGFR2 (Homo sapiens, UniProt P35968); assay: KINOMEscan Profiling against 468 human kinases: VEGFR2; type: binding; settings: 10,000 nM
[4] = other: via an Alzet pump, 12 mg/kg

Sequence of VEGFR2 (P35968 20-1356): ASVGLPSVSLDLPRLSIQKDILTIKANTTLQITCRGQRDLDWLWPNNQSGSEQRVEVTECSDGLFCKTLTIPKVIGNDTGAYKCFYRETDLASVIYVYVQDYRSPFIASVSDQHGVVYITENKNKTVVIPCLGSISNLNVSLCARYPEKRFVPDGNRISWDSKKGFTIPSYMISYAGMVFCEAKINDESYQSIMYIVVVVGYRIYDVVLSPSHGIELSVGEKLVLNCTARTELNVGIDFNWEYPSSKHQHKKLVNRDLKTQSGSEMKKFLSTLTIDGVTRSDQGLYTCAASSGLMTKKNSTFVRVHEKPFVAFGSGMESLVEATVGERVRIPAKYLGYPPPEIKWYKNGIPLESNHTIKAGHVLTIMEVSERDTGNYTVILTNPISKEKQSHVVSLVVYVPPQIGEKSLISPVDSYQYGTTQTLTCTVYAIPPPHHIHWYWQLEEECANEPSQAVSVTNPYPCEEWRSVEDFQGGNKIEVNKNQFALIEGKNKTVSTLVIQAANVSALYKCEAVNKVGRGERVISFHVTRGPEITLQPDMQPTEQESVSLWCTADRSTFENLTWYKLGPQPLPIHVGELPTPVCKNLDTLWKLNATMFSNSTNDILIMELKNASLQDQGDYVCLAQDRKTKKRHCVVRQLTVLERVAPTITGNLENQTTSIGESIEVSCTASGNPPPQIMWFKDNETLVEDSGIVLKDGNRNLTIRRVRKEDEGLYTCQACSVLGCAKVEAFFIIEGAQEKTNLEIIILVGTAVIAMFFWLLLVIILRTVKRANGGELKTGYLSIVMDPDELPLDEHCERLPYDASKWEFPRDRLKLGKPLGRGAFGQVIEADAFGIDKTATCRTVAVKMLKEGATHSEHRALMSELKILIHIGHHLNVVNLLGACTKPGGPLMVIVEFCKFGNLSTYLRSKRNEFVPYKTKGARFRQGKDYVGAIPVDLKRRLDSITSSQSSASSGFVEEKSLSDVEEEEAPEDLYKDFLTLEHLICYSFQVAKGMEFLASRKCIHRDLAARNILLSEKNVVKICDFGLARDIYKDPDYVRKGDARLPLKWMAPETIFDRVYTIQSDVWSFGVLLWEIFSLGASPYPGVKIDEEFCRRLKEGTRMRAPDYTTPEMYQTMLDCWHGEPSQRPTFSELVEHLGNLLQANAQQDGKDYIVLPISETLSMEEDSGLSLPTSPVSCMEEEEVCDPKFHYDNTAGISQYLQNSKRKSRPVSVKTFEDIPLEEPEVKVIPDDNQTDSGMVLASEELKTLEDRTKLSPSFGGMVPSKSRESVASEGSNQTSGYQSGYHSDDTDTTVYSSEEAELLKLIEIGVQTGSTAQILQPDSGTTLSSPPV

SMILES	Right ventricular systolic pressure (RVSP) (Male SD rats; 14 days after removal from hypoxia, mean ± SEM)	Right ventricular systolic pressure (RVSP) (Male SD rats; 28 days after removal from hypoxia, mean ± SEM)	RVH by Fulton's Index (RV/(LV + IVS)) (Male SD rats; 14 days post-hypoxia, Cabo = SC + Alzet groups, mean ± SEM)	RVH compared to the normal control group (Male SD rats)	Induction of severe PAH (Male SD rats)	IC50 [1]	IC50 (VEGFR2 kinase)	IC50 (MRC5)	AUC(0-t) [2, 4]	Cmax [2, 4]	half-life [2, 4]	AUC(0-t) ([2]; sc, 20 mg/kg)	Cmax ([2]; sc, 20 mg/kg)	half-life ([2]; sc, 20 mg/kg)	Kd [3]	RV fibrosis (Picro-Sirius red, qualitative) (Male SD rats; days 14 and 28 after removal from hypoxia, SU5416H vs CaboH groups)	Activity against VEGFR2 in kinome screen (VEGFR2)
COc1cc2nccc(Oc3ccc(NC(=O)C4(C(=O)Nc5ccc(F)cc5)CC4)cc3)c2cc1OC [Cabozantinib, cabozantinib]	40.0 ± 3.1 mmHg	27.9 ± 1.9 mmHg	0.36 ± 0.02	no significant difference	did not induce severe PAH	4.9 nM	0.035 nM	549 nM	16800 ng·h/mL	238 ± 83 ng/mL	43 ± 8 h	27500 ng·h/mL	1620 ± 103 ng/mL	25.7 ± 10.8 h	> 10000 nM		
Cc1cc(C)c(/C=C2\C(=O)Nc3ccccc32)[nH]1 [SU5416]				significantly increased	induced severe PAH	330 nM		11700 nM				12.6 ± 2 ng·h/mL	4.97 ± 2.3 ng/mL	5 ± 4.7 h		increase in RV fibrosis	potent
